Results on 22 compounds are retold here after ChEMBL document CHEMBL1156261, “Evaluation of substituted N,N'-diarylsulfonamides as activators of the tumor cell specific M2 isoform of pyruvate kinase” (J Med Chem, 2010).

Broadly, the AC50 is the concentration giving half of the maximal activity seen.

The target of assay [1] is Pyruvate kinase PKLR (Homo sapiens) (UniProt P30613). Briefly: Activation of PKL assessed as pyruvate formation by fluorescent pyruvate kinase-lactate dehydrogenase coupled assay relative to control. Also on record: concentration or dose not given beside the values.
Assay [2] addresses T1, Pyruvate kinase PKM (Homo sapiens, UniProt P14618). Briefly: Activation of PKM2 assessed as ATP product formation at 57 uM by luminescent pyruvate kinase-luciferase coupled assay relative to fructose-1,6-bis-phosphate. A digest of the protocol: (§1)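 Recombinant human PKM2 (0.1 nM final) in 50 mM imidazole pH 7.2, 50 mM KCl, 7 mM MgCl2, 0.01% Tween 20, 0.05% BSA; 0.1 mM ADP, 0.5 mM PEP; 1 h at r.t., then Kinase-Glo luciferase read of ATP formed. Activation % = (c−n)/(n−i)×100 against DMSO and no-enzyme controls; 100% ≈ 2-fold over basal signal. Max response taken at 57 μM; three separate experiments.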
Target sequence in this assay (P14618 2-531 limits assumed): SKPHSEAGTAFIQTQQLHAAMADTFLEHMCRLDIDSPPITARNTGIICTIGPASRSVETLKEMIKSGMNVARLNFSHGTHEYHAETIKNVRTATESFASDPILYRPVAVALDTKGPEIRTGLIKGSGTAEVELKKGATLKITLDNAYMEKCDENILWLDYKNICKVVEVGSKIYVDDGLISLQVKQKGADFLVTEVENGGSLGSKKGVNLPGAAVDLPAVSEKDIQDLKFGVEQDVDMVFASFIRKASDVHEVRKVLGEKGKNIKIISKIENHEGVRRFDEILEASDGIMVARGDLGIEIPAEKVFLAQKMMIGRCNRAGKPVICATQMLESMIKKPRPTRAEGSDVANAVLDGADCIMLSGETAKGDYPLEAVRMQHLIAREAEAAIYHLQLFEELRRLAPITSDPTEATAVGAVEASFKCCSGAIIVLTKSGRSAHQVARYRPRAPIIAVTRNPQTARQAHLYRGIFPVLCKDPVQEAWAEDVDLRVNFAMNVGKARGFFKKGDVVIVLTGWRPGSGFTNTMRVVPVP

The target in assay [3] is T1, Pyruvate kinase PKM. Briefly: Activation of PKM2 assessed as ATP product formation by luminescent pyruvate kinase-luciferase coupled assay. A digest of the protocol: as §1
Target sequence in this assay (P14618 whole entry): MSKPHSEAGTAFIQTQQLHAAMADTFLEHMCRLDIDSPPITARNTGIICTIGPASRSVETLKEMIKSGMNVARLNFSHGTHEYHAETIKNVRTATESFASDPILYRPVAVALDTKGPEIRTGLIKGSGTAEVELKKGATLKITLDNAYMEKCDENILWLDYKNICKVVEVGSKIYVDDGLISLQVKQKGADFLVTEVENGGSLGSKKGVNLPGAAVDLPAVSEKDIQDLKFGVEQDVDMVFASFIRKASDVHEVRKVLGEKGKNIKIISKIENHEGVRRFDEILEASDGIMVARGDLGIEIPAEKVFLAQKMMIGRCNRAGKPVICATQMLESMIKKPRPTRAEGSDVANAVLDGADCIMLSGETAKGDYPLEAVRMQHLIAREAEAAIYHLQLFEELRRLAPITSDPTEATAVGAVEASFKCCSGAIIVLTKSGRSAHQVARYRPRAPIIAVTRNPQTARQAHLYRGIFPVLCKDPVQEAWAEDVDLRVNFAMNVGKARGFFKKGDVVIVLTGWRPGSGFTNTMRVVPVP
Assay [4] deals with Pyruvate kinase PKLR (Homo sapiens) (UniProt P30613). Briefly: Activation of PKL assessed as ATP product formation by luminescent pyruvate kinase-luciferase coupled assay relative to control. Details: concentration or dose not given beside the values. The essentials:
(§2)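 Luciferase-coupled ATP production assay run as for PKM2: imidazole pH 7.2 buffer with KCl, MgCl2, Tween 20 and BSA, 0.1 mM ADP, 0.5 mM PEP, 1 h at r.t., Kinase-Glo luminescence. Enzyme final concentrations were PKM1 1 nM, PKL 0.1 nM, PKR 0.1 nM. % activation normalized to DMSO (neutral) and no-enzyme controls.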

Assay [5] deals with T1, Pyruvate kinase PKM. Briefly: Activation of PKM1 assessed as pyruvate formation by fluorescent pyruvate kinase-lactate dehydrogenase coupled assay.
Target sequence in this assay (P14618 2-531 limits assumed): as the sequence (P14618 2-531 limits assumed) above
In assay [6] the target is T1, Pyruvate kinase PKM. Briefly: Activation of PKM1 assessed as ATP product formation by luminescent pyruvate kinase-luciferase coupled assay. The essentials: as §2
Target sequence in this assay (P14618 2-531 limits assumed): as above
The target in assay [7] is Pyruvate kinase PKLR (Homo sapiens) (UniProt P30613). Briefly: Activation of PKR assessed as ATP product formation by luminescent pyruvate kinase-luciferase coupled assay relative to control. Details: concentration or dose not given beside the values. A digest of the protocol: as §2
For assay [8] the target is unchanged. Briefly: Activation of PKR assessed as pyruvate formation by fluorescent pyruvate kinase-lactate dehydrogenase coupled assay relative to control. Also on record: concentration or dose not given beside the values.

Each structure is given as a SMILES string. The source made the active and inactive calls. A value given as a limit tells only on which side of the number the result lay.

Pyruvate kinase PKLR (Homo sapiens), sequence (P30613 whole entry, looked up): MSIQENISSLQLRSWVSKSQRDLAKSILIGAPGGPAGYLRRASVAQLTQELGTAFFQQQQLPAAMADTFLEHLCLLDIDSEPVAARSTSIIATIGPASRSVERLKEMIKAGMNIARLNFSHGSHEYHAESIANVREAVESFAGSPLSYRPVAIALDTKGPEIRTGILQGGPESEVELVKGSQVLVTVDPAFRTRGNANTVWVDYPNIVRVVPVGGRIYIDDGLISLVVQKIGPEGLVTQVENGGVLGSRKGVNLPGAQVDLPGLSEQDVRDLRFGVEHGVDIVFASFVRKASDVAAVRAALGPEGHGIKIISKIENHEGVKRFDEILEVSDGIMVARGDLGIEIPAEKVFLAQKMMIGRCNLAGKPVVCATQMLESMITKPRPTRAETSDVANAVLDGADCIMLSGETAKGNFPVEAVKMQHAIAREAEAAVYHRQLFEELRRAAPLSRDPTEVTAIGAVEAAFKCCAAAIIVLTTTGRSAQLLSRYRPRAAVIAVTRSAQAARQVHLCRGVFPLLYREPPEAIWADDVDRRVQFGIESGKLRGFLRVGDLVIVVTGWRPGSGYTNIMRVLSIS

Take `O=S(=O)(NCC1CN(S(=O)(=O)c2ccc3c(c2)OCCO3)C1)c1c(F)cccc1F`: the Activity in assay [1] was less than 30%; on Pyruvate kinase PKM [2], 93.3%; in assay [4] it was less than 30%; in assay [7], less than 30%; in assay [8] it was less than 30%. Also, the half-maximal activity concentration (AC50) at Pyruvate kinase PKM [3] (read-out: AC50) amounted to 4.47 µM. Moreover, the outcome on Pyruvate kinase PKM [5] and at Pyruvate kinase PKM [6] was inactive.
On to `O=S(=O)(NC1CCN(S(=O)(=O)c2ccc3c(c2)OCCO3)C1)c1c(F)cccc1F` (stereo unspecified), for which the Activity in assay [1] was less than 30%; at Pyruvate kinase PKM [2], 82.4%; in assay [4], less than 30%; in assay [7], less than 30%; in assay [8], less than 30%. Further, the AC50 at Pyruvate kinase PKM [3] (read-out: AC50) was greater than 15 µM. In addition, the result at Pyruvate kinase PKM [5] and at Pyruvate kinase PKM [6] was inactive.
Consider `C[C@@H]1CN(S(=O)(=O)c2ccc3c(c2)OCCO3)CCN1S(=O)(=O)c1c(F)cccc1F`, for which the Activity in assay [1] is less than 30%; on Pyruvate kinase PKM [2] it was 108%; in assay [4], less than 30%; in assay [7], less than 30%; in assay [8] it was less than 30%. Besides, the AC50 at Pyruvate kinase PKM [3] (read-out: AC50) is 2.93 µM. Further, the result on Pyruvate kinase PKM [5] and at Pyruvate kinase PKM [6] was inactive.
In the case of `O=S(=O)(N[C@H]1CC[C@@H](NS(=O)(=O)c2c(F)cccc2F)CC1)c1ccc2c(c1)OCCO2`, the Activity in assay [1] was less than 30%; on Pyruvate kinase PKM [2], 60.7%; in assay [4] it was less than 30%; in assay [7] it was less than 30%; in assay [8], less than 30%. Also, the AC50 on Pyruvate kinase PKM [3] (read-out: AC50) was greater than 35 µM. The result at Pyruvate kinase PKM [5] and on Pyruvate kinase PKM [6] was inactive.
As for `O=C(c1ccc2c(c1)OCCO2)N1CCN(S(=O)(=O)c2c(F)cccc2F)CC1`, the Activity in assay [1], in assay [4], in assay [7] and in assay [8] was less than 30% each time. Moreover, the result on Pyruvate kinase PKM [2], at Pyruvate kinase PKM [5] and at Pyruvate kinase PKM [6] was inactive. In addition, on Pyruvate kinase PKM [3], the concentration at half-maximal activity (AC50) entry is recorded as “Not Active”.
Turning to `O=C(c1c(F)cccc1F)N1CCN(S(=O)(=O)c2ccc3c(c2)OCCO3)CC1`, the Activity in assay [1], in assay [4], in assay [7] and in assay [8] was less than 30% in each case. The outcome on Pyruvate kinase PKM [2], at Pyruvate kinase PKM [5] and on Pyruvate kinase PKM [6] was inactive. Besides, the half-maximal activity concentration (AC50) entry on Pyruvate kinase PKM [3] is listed as “Not Active”.
Consider `O=S(=O)(NC1CCN(S(=O)(=O)c2c(F)cccc2F)CC1)c1ccc2c(c1)OCCO2`, for which the Activity in assay [1], in assay [4], in assay [7] and in assay [8] was less than 30% in each case. In addition, the AC50 on Pyruvate kinase PKM [3] (read-out: AC50) worked out at 9 µM. Moreover, the result at Pyruvate kinase PKM [5] and at Pyruvate kinase PKM [6] was inactive.
For the compound `O=S(=O)(c1ccc2c(c1)OCCO2)N1CCN(S(=O)(=O)c2cccc[n+]2[O-])CC1`, the Activity in assay [1] is less than 30%; on Pyruvate kinase PKM [2] it was 81.5%; in assay [4], less than 30%; in assay [7], less than 30%; in assay [8] it was less than 30%. The AC50 on Pyruvate kinase PKM [3] (read-out: AC50) is greater than 10 µM. Also, the outcome on Pyruvate kinase PKM [5] and on Pyruvate kinase PKM [6] was inactive.
`O=S(=O)(NC1CCN(S(=O)(=O)c2ccc3c(c2)OCCO3)CC1)c1c(F)cccc1F`: the Activity in assay [1] is less than 30%; on Pyruvate kinase PKM [2], 101%; in assay [4] it was less than 30%; in assay [7], less than 30%; in assay [8] it was less than 30%. Besides, the AC50 on Pyruvate kinase PKM [3] (read-out: AC50) amounted to 3.69 µM. The result on Pyruvate kinase PKM [5] and on Pyruvate kinase PKM [6] was inactive.
For `O=S(=O)(NCC1CN(S(=O)(=O)c2c(F)cccc2F)C1)c1ccc2c(c1)OCCO2`, the Activity in assay [1] was less than 30%; at Pyruvate kinase PKM [2], 108%; in assay [4], less than 30%; in assay [7] it was less than 30%; in assay [8], less than 30%. In addition, on Pyruvate kinase PKM [3] (read-out: AC50), the AC50 was 3.05 µM. In addition, the outcome at Pyruvate kinase PKM [5] and on Pyruvate kinase PKM [6] was inactive.
Consider `COc1cccc(S(=O)(=O)N2CCN(S(=O)(=O)c3ccc4c(c3)OCCO4)CC2)c1`, for which the Activity in assay [1] is less than 30%; at Pyruvate kinase PKM [2], 90%; in assay [4], less than 30%; in assay [7] it was less than 30%; in assay [8], less than 30%. Further, the outcome on Pyruvate kinase PKM [5] and on Pyruvate kinase PKM [6] was inactive.
With `O=S(=O)(NC1CCN(S(=O)(=O)c2c(F)cccc2F)C1)c1ccc2c(c1)OCCO2` (stereo unspecified), the Activity was less than 30% in assay [1]; 83.7% at Pyruvate kinase PKM [2]; less than 30% in assay [4]; less than 30% in assay [7]; less than 30% in assay [8]. Further, on Pyruvate kinase PKM [3] (read-out: AC50), the AC50 was greater than 10 µM. Further, the outcome at Pyruvate kinase PKM [5] and on Pyruvate kinase PKM [6] was inactive.
In the case of `O=S(=O)(c1ccccc1)N1CCN(S(=O)(=O)c2ccc3c(c2)OCCO3)CC1`, the Activity was less than 30% in assay [1]; 108% on Pyruvate kinase PKM [2]; less than 30% in assay [4]; less than 30% in assay [7]; less than 30% in assay [8]. The outcome on Pyruvate kinase PKM [5] and on Pyruvate kinase PKM [6] was inactive.
Consider `O=S(=O)(c1ccc2ccccc2c1)N1CCN(S(=O)(=O)c2c(F)cccc2F)CC1`, for which the Activity was less than 30% in assay [1]; 138% on Pyruvate kinase PKM [2]; less than 30% in assay [4]; less than 30% in assay [7]; less than 30% in assay [8]. Besides, the result at Pyruvate kinase PKM [5] and at Pyruvate kinase PKM [6] was inactive.
For `O=S(=O)(c1cccc(C(F)(F)F)c1)N1CCN(S(=O)(=O)c2ccc3c(c2)OCCO3)CC1`, the Activity in assay [1] is less than 30%; on Pyruvate kinase PKM [2], 39.3%; in assay [4] it was less than 30%; in assay [7], less than 30%; in assay [8] it was less than 30%. For the same compound, the result at Pyruvate kinase PKM [5] and at Pyruvate kinase PKM [6] was inactive.
Consider `O=S(=O)(NCCCCNS(=O)(=O)c1c(F)cccc1F)c1ccc2c(c1)OCCO2`, for which the Activity in assay [1] was less than 30%; at Pyruvate kinase PKM [2] it was 113%; in assay [4] it was less than 30%; in assay [7], less than 30%; in assay [8] it was less than 30%. Also, the outcome at Pyruvate kinase PKM [5] and at Pyruvate kinase PKM [6] was inactive.
With `O=S(=O)(NCCNS(=O)(=O)c1c(F)cccc1F)c1ccc2c(c1)OCCO2`, the Activity in assay [1] is less than 30%; at Pyruvate kinase PKM [2], 60.3%; in assay [4], less than 30%; in assay [7], less than 30%; in assay [8] it was less than 30%. Also, the AC50 at Pyruvate kinase PKM [3] (read-out: AC50) is greater than 15 µM. Also, the result at Pyruvate kinase PKM [5] and on Pyruvate kinase PKM [6] was inactive.
As to `O=S(=O)(c1ccc2c(c1)OCCO2)N1CCN(S(=O)(=O)c2ccccc2F)CC1`, the Activity in assay [1] was less than 30%; on Pyruvate kinase PKM [2], 114%; in assay [4], less than 30%; in assay [7], less than 30%; in assay [8], less than 30%. Also, the outcome at Pyruvate kinase PKM [5] and on Pyruvate kinase PKM [6] was inactive.
Regarding `C[C@H]1CN(S(=O)(=O)c2ccc3c(c2)OCCO3)CCN1S(=O)(=O)c1c(F)cccc1F`, the Activity in assay [1] was less than 30%; at Pyruvate kinase PKM [2], 108%; in assay [4], less than 30%; in assay [7], less than 30%; in assay [8] it was less than 30%. For the same compound, the AC50 on Pyruvate kinase PKM [3] (read-out: AC50) is 9.18 µM. For the same compound, the result on Pyruvate kinase PKM [5] and on Pyruvate kinase PKM [6] was inactive.
Turning to `O=S(=O)(c1ccc2c(c1)OCCCO2)N1CCN(S(=O)(=O)c2c(F)cccc2F)CC1`, the Activity in assay [1] was less than 30%; at Pyruvate kinase PKM [2], 100%; in assay [4], less than 30%; in assay [7], less than 30%; in assay [8], less than 30%. Moreover, the outcome at Pyruvate kinase PKM [5] and on Pyruvate kinase PKM [6] was inactive.
On to `O=S(=O)(NCCCCCNS(=O)(=O)c1c(F)cccc1F)c1ccc2c(c1)OCCO2`, for which the Activity in assay [1] was less than 30%; at Pyruvate kinase PKM [2], 114%; in assay [4] it was less than 30%; in assay [7] it was less than 30%; in assay [8], less than 30%. Further, the outcome on Pyruvate kinase PKM [5] and on Pyruvate kinase PKM [6] was inactive.
Regarding `O=S(=O)(NCCCCCCNS(=O)(=O)c1c(F)cccc1F)c1ccc2c(c1)OCCO2`, the Activity in assay [1] was less than 30%; on Pyruvate kinase PKM [2], 110%; in assay [4], less than 30%; in assay [7], less than 30%; in assay [8], less than 30%. Besides, the outcome on Pyruvate kinase PKM [5] and on Pyruvate kinase PKM [6] was inactive.
